Measurements: ChEMBL document CHEMBL3822382 (Eur J Med Chem, 2016)
Calls of active or inactive are those of the source. The calls are words filed in the database; no cut-off is given here.

How the values were obtained:
A2780cisR [1] = assay: Vascular disrupting activity against human A2780cis cells xenografted in athymic nude mouse assessed as discoloration of tumor at 100 mg/kg, ip after 24 hrs; format: functional, organism-based
Summary of the method: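 Athymic nude mice carried subcutaneous flank xenografts from 8 million cells in PBS. A single intraperitoneal dose of 100 mg/kg was given, and tumor discoloration was photographed 24 h later.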

HT-29 [2] = assay: Induction of cytoskeletal damage in combretastatin A-4 resistant human HT-29 cells xenografted in fertilized white leghorn chicken egg chorioallantoic membrane at 5 nmol after 24 hrs by hematoxylin and eosin staining based stereomicroscopic analysis; format: functional, cell-based
Summary of the method: (§1)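 Pellets of 1×10^6 HT-29 cells in matrigel/serum-free RPMI placed on the CAM of fertilized eggs for 48 h. Then 5 nmol (100 µL of 50 µM in PBS) applied outside a silicon ring around the pellet; DMSO as control. Imaged by stereomicroscopy after 24 h. Micro-xenografts then explanted, formalin-fixed, paraffin-embedded and HE-stained.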

HT-29 [3] = assay: Cell cycle arrest in combretastatin A-4 resistant human HT-29 cells assessed as mitotic cells at 100 nM after 24 hrs by propidium iodide/immunostaining method (reference value: 3.1 to 3.2%); format: functional
Summary of the method: (§2)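 HT-29 cells (200,000/well) were treated 24 h with 100 nM indole, 5 μM CA-4 or DMSO. Cells were trypsinized, fixed in 4% formaldehyde (20 min, RT) and permeabilized in 90% ice-cold methanol (30 min). They were immunostained with anti-phospho-histone H3 (Ser10) (5 μg/mL, 37 °C, 1 h) plus an AlexaFluor-488 secondary, then stained with PI/RNase (30 min, 37 °C). Flow cytometry of 10,000 single cells assigned G1/S/G2/M.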

HT-29 [4] = assay: Induction of apoptosis in combretastatin A-4 resistant human HT-29 cells xenografted in fertilized white leghorn chicken egg chorioallantoic membrane at 5 nmol after 24 hrs by hematoxylin and eosin staining based stereomicroscopic analysis; format: functional, cell-based; summary of the method: as §1
[5] = Cell cycle arrest in human 518A2 cells assessed as accumulation at G2/M phase at 100 nM after 24 hrs by propidium iodide staining-based flow cytometry (reference value: 26.3%); format: functional
Gallus gallus = organism: Gallus gallus; assay: Cytotoxicity against fertilized white leghorn chicken egg chorioallantoic membrane microtumor model of CA-4 resistant human HT-29 cells assessed as reduction in embryo vitality at 5 nmol after 24 hrs; format: organism-based; conditions: ht-29, 24 h
[6] = Cell cycle arrest in human 518A2 cells assessed as apoptotic index ratio at 100 nM after 24 hrs by propidium iodide staining-based flow cytometry relative to control; format: functional
Sus scrofa = organism: Sus scrofa; assay: Decrease in rate of porcine brain alpha/beta tubulin polymerization at 5 uM measured every 20 sec by microplate reader analysis
HT-29 [7] = assay: Cell cycle arrest in combretastatin A-4 resistant human HT-29 cells assessed as accumulation at G1 phase at 50 nM after 24 hrs by propidium iodide staining-based flow cytometry (reference value: 68.1 +/- 0.3%); format: functional
HT-29 [8] = assay: Antivascular activity against in combretastatin A-4 resistant human HT-29 cells xenografted in fertilized white leghorn chicken egg chorioallantoic membrane assessed as blood vessel destruction at 5 nmol after 24 hrs by hematoxylin and eosin staining based stereomicroscopic analysis; format: functional, cell-based
Summary of the method: (§3)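 Pellets of 1 × 10⁶ HT-29 cells in 10 μL of 1:1 matrigel/serum-free RPMI (gelled 30 min, 37 °C) were placed on the CAM of fertilized eggs and left 48 h. Then 100 μL of a 50 μM PBS dilution (5 nmol) was pipetted outside a silicon ring around the pellet; DMSO served as control. After 24 h, stereomicroscopy was done, and micro-xenografts were explanted, formalin-fixed, paraffin-embedded and HE-stained.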

1411HP [9] = assay: Vascular disrupting activity against multidrug resistant human 1411HP cells xenografted in athymic nude mouse assessed as hemorrhage at 100 mg/kg, ip after 24 hrs by hematoxylin and eosin staining based microscopic analysis; format: functional, organism-based
Summary of the method: (§4)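 Athymic nude mice carried subcutaneous flank xenografts from 8 million cells. A single intraperitoneal dose of 100 mg/kg was given. After 24 h tumors were explanted, fixed in 5% formalin, paraffin-embedded and HE-stained for microscopic examination of vessels, hemorrhage and necrosis.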

HT-29 [10] = assay: Cell cycle arrest in combretastatin A-4 resistant human HT-29 cells assessed as accumulation at G2 phase at 100 nM after 24 hrs by propidium iodide staining-based flow cytometry (reference value: 15.6 +/- 0.1%); format: functional; summary of the method: as §2
A2780cisR [11] = assay: Vascular disrupting activity against human A2780cis cells xenografted in athymic nude mouse assessed as hemorrhage at 100 mg/kg, ip after 24 hrs by hematoxylin and eosin staining based microscopic analysis; format: functional, organism-based; summary of the method: as §4
1411HP [12] = assay: Vascular disrupting activity against multidrug resistant human 1411HP cells xenografted in athymic nude mouse assessed as disruption of blood vessel at 100 mg/kg, ip after 24 hrs by hematoxylin and eosin staining based microscopic analysis; format: functional, organism-based; summary of the method: as §4
HT-29 [13] = assay: Cell cycle arrest in combretastatin A-4 resistant human HT-29 cells assessed as accumulation at S phase at 100 nM after 24 hrs by propidium iodide staining-based flow cytometry (reference value: 13.7 +/- 0.3%); format: functional; summary of the method: as §2
HT-29 [14] = assay: Cell cycle arrest in combretastatin A-4 resistant human HT-29 cells assessed as accumulation at G1 phase at 100 nM after 24 hrs by propidium iodide staining-based flow cytometry (reference value: 68.1 +/- 0.3%); format: functional; summary of the method: as §2
518A2 = assay: Induction of microtubule disruption in human 518A2 cells at 100 nM incubated for 24 hrs by DAPI staining based immunofluorescence microscopic analysis; format: cell-based
Summary of the method: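 518A2 cells (25,000/well) on coverslips treated 24 h with 100 nM. Cells fixed in 4% formaldehyde, permeabilized and blocked (Triton X-100/BSA). Stained with mouse anti-alpha-tubulin (37 °C, 1 h) and AlexaFluor-488 secondary; nuclei counterstained with DAPI (1 µg/mL). Imaged by fluorescence microscopy at 400×.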

HT-29 [15] = assay: Antivascular activity against in combretastatin A-4 resistant human HT-29 cells xenografted in fertilized white leghorn chicken egg chorioallantoic membrane assessed as retraction of tumor cells at 5 nmol after 24 hrs by hematoxylin and eosin staining based stereomicroscopic analysis; format: functional, cell-based; summary of the method: as §3
A2780cisR [16] = assay: Antitumor activity against human A2780cis cells xenografted in athymic nude mouse assessed as reduction in tumor growth at 40 mg/kg, ip administered on day 3, 7, 10 and 14; format: functional, organism-based
HT-29 [17] = assay: Cell cycle arrest in combretastatin A-4 resistant human HT-29 cells assessed as accumulation at G2 phase at 50 nM after 24 hrs by propidium iodide staining-based flow cytometry (reference value: 15.6 +/- 0.1%); format: functional
[18] = Cell cycle arrest in human 518A2 cells assessed as accumulation at S phase at 100 nM after 24 hrs by propidium iodide staining-based flow cytometry (reference value: 20.4%); format: functional
A2780cisR [19] = assay: Vascular disrupting activity against human A2780cis cells xenografted in athymic nude mouse assessed as tumor necrosis at 100 mg/kg, ip after 24 hrs by hematoxylin and eosin staining based microscopic analysis; format: functional, organism-based; summary of the method: as §4
[20] = Cytotoxicity against fertilized white leghorn chicken embryos in CAM model assessed as lethality at 2.5 nmol after 24 hrs relative to control; format: organism-based, Gallus gallus; conditions: in vivo

With COc1cc(-c2ncn(C)c2-c2ccc3c(c2)c(Cl)cn3C)cc(Br)c1OC.Cl as the compound, how does the Activity (A2780cisR [1]) read?
The Activity was “Active”.

What about the Activity (HT-29 [2]) of the same compound?
Its Activity is “Active”.

What about the Activity (HT-29 [3]) of the same compound?
Its Activity is 77.8%.

And the Activity (HT-29 [4])?
Its Activity is “Active”.

And the Activity [5]?
Its Activity is 33.9%.

What about the Activity (Gallus gallus) of the same compound?
The Activity was “Non-toxic”.

What about the Ratio [6] of the same compound?
The Ratio was 4.4.

What about the Activity (Sus scrofa) of the same compound?
The Activity was “Active”.

And the Activity (HT-29 [7])?
The Activity was 43.5%.

And the Activity (HT-29 [8])?
Its Activity is “Active”.

And the Activity (1411HP [9])?
Its Activity is “Active”.

And the Activity (HT-29 [10])?
Its Activity is 4.6%.

What about the Activity (A2780cisR [11]) of the same compound?
Its Activity is “Active”.

And the Activity (1411HP [12])?
Its Activity is “Active”.

And the Activity (HT-29 [13])?
The Activity was 8%.

What about the Activity (HT-29 [14]) of the same compound?
Its Activity is 12%.

And the Activity (518A2)?
Its Activity is “Active”.

And the Activity (HT-29 [15])?
Its Activity is “Active”.

What about the Activity (A2780cisR [16]) of the same compound?
Its Activity is “Active”.

And the Activity (HT-29 [17])?
The Activity was 15.2%.

And the Activity [18]?
Its Activity is 17.8%.

What about the Activity (A2780cisR [19]) of the same compound?
The Activity was “Active”.

With COc1cc(-c2ncn(C)c2-c2ccc3c(c2)c(Cl)cn3C)cc(OC)c1OC as the compound, how does the mortality at 24 h [20] read?
Its mortality at 24 h is 67%.
